Compound activity: PubChem BioAssay, several laboratories
C2C12 statin: suppressors of statin myotoxicity in C2C12 myotubes, primary screen, cell-based, single point, plate reader | rescue of ATP level, % at 7.49 µM | C2C12 myotubes + simvastatin, ATP luminescence, 48 h; scaled: DMSO 0, geranylgeraniol control 100 | 330,000 tested, 0.78% active;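 active means mean ATP rescue above about 67%, or every replicate alone reaching that limit, limit read from the data, passing the limit was not always enough; inconclusive means no clear call, values can overlap the other calls; inactive means mean under the limit and some replicate under it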;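 further: myotubes were challenged with 10 µM simvastatin during compound exposure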
Mot1-301 SUMO: yeast Mot1-301 growth rescue at high temperature, primary screen, SUMOylation pathway inhibitor project, S. cerevisiae, ATP luminescence, 38.5C; growth rescue, % at 18.8 µM; S. cerevisiae Mot1-301 growth rescue; percent above DMSO median, 100 means doubled; 320,000 tested, 1% active;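 active means every valid replicate shows activation above 250% relative to neutral control wells; inactive means the rest, any valid replicate at or below 250%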;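 further: OY570 slx delta 5 strain wells were the positive control but not used for scaling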
Cneo AK release: Cryptococcus neoformans cell lysis inducers, primary screen, AK release luminescence, single concentration. C. neoformans lysis, adenylate kinase release luminescence, 4 h; normalised: neutral wells 0, clomiphene wells 100. lysis activity, % at 15 µM. 360,000 tested, 0.2% active. AID 651654, 2012;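 active means mean lysis activity across replicates of at least 80%, whatever share of replicates individually reach that level; inactive means mean lysis activity below 80%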
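Material – log-phase Cryptococcus neoformans yeast cells · Input – 5 × 10^6 yeast cells/mL · Medium – fresh YPD growth medium · Doses – single compound concentration per well · Timing – static 4 h at 37 °C with compound, 1 h detection · Detection – adenylate kinase release luminescence · Read-out – signal increase indicating cell lysis · Control set – Clomiphene as positive lysis control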
Efflux pump mplx: inhibitors of Candida efflux pumps in yeast, primary screen, S. cerevisiae, Nile Red, multiplex | S. cerevisiae Candida pump triplex | inhibition, % at 10 µM | 330,000 tested, 0.44% active;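 active means plate passing quality check with inhibition over a set limit, or well fluorescence over plate mean plus 4 SD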;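 further: Nile Red retained in pooled yeast measured as flow cytometry median fluorescence; 0% = buffer negative control and 100% = Enniatin B positive control; higher means more Nile Red kept so more efflux inhibition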
* hit, by the source's call; ? = inconclusive; / = no result shown; ! = a repeat was not active. In the library only some 1.8% were active in any assay of this set; here they are far more common.

SMILES | C2C12 statin | Mot1-301 SUMO | Cneo AK release | Efflux pump mplx
CC(C)(C)C(=O)N1N=C(c2ccc(NS(C)(=O)=O)cc2)CC1c1cccs1 (stereo not given) | / | 7 | / | 0
O=C(COC(=O)CSCC(=O)N1CCCCC1)Nc1ccc(Cl)cc1 | -2 | 338* | 3 | 0
O=C(c1ccc(Cl)cc1)c1c[nH]c(C(=O)NNc2ccccc2)c1 | 20 | 337* | / | 0
C[C@@H]1CN([C@H](C)CO)C(=O)Cc2cc(NC(=O)C3CCCCC3)ccc2O[C@@H]1CN(C)CC1CCCCC1 | -11 | / | 0 | /
C[C@@H]1CN([C@@H](C)CO)C(=O)c2cc(C3=CCCCC3)cnc2O[C@H]1CN(C)C(=O)c1cccc(F)c1 | -3 | / | 4 | /
CC(C)NC(=O)Nc1ccc2c(c1)C(=O)N([C@H](C)CO)C[C@H](C)[C@H](CN(C)C(=O)NC(C)C)OCCCC[C@@H](C)O2 | / | / | 0 | /
O=C(NCc1ccccc1)C1CCN(S(=O)(=O)c2cccc3cccnc23)CC1 | 10 | / | 2 | 1
Cn1cc(/C=N/n2cnc3sc4c(c3c2=O)CCCC4)c2ccccc21 | / | 293 | / | 0
CC(=O)c1ccc(N2CCN(C(=O)Cn3cnc(S(=O)(=O)N4CCCCC4)c3)CC2)cc1 | 98* | / | 1 | 0
COc1ccc(C(=O)c2no[n+]([O-])c2C(=O)c2ccc(OC)cc2)cc1 | / | 26 | / | 0
O=C(C[C@H]1CC[C@H]2[C@@H](COC[C@@H](O)CN2C(=O)Nc2ccc(Cl)cc2)O1)N1CCCCC1 | -18 | / | 87* | /
Cc1ccc(C2c3c(C)nn(-c4ccc([N+](=O)[O-])cc4)c3N=C3C(=O)Nc4ccccc4N32)cc1 (stereo not given) | / | -7 | / | 0.5*
O=C(C[C@H]1CC[C@H]2[C@@H](COC[C@H](O)CN2C(=O)Nc2ccc3c(c2)OCO3)O1)N1CCN(c2ccccc2)CC1 | -6 | / | 91* | /
COc1cccc(/C=C/c2n[nH]c(=O)c(C#N)c2C)c1 | 94* | 85 | 4 | 0
CCCC(=O)Nc1ccc2c(c1)C(=O)N(C)C[C@H](OC)[C@@H](C)CN(C(=O)c1cccnc1)[C@@H](C)CO2 | -6 | / | 82* | /
CC(C)COc1nc2ccccc2c(=O)n1OCC(=O)O | 116* | -1 | 1 | 0
C[C@@H]1CN([C@H](C)CO)C(=O)c2c(c3ccccc3n2C)-c2ccccc2CO[C@H]1CN(C)S(=O)(=O)c1cccs1 | 6 | / | 90* | /
O=C(CN1C(=O)NC2(CCc3ccccc32)C1=O)c1ccc(Br)cc1 (stereo not given) | 11 | 278* | 1 | 0
COc1ccc2oc(=O)c(-c3nnc(NCc4ccco4)s3)cc2c1 | 103* | 122 | 0 | 0
CO[C@@H]1CN(C)C(=O)c2cc(NS(=O)(=O)c3ccc(C)cc3)ccc2OC[C@@H](C)N(C)C[C@H]1C | -10 | / | 1 | /
CC(=O)c1c(C(C)=O)c(C)n(Cc2ccc(Cl)cc2)c1C | 144* | -4 | -1 | 0
N=c1sccn1CC(=O)NC(c1ccccc1)c1ccccc1 | 4 | 18 | 4 | 0
CCc1nnc(NC(=O)Cn2c(=O)oc3ccccc32)s1 | 140* | 206 | 0 | 0
Cc1cccc(N2CCN(CCCNC(=O)C3CCCN(c4ncnc5c4nc4n5CCCCC4)C3)CC2C)c1 (stereo not given) | -34 | 61 | -13 | 0
C/C(=N\NC(=O)c1ccc(NS(=O)(=O)c2cccs2)cc1)c1ccc(Cl)cc1 | / | 578 | / | -1
SMILES | C2C12 statin | Mot1-301 SUMO | Cneo AK release | Efflux pump mplx
C[C@H](CO)N1C[C@H](C)[C@@H](CN(C)C(=O)CN(C)C)Oc2ncc(C#CC3(O)CCCC3)cc2C1=O | / | / | -4 | /
CC#CC#Cc1cccc(=O)o1 | 97* | -16 | 0 | 0
COc1ccc(S(=O)(=O)N(C)C[C@H]2OCCCC[C@@H](C)Oc3ccc(NC(=O)Nc4ccc(F)cc4)cc3C(=O)N([C@H](C)CO)C[C@H]2C)cc1 | -53 | / | 1 | /
CN(C)c1ccc2c(c1)[C@@H]1C[C@@H](CC(=O)NCC3CC3)O[C@@H](CO)[C@@H]1O2 | -2 | / | 25 | /
O=C1NC[C@H](CC2CCCCC2)N(CC2CCCCC2)C1=O | 107* | 14 | 1 | 0
COc1cc2sc(-c3ccccc3OC)c(-c3ccc(O)cc3)c2cc1OC | -57 | 7 | -1 | 0
COc1ccc(CN(C)C[C@H]2Oc3ccc(NS(=O)(=O)c4ccc(F)cc4)cc3CC(=O)N([C@H](C)CO)C[C@H]2C)cc1 | 69* | / | 2 | /
CCCc1nn2c(=O)cc(CSCC(=O)Nc3cccc(OC)c3)nc2s1 | 10 | -8 | 0 | 0
CN(NC(=O)c1ccco1)c1nc2ccccc2nc1C(F)(F)F | -1 | 81 | / | 0
C[C@H](CO)N1C[C@H](C)[C@@H](CN(C)Cc2ccc3c(c2)OCO3)Oc2ccc(NS(=O)(=O)c3ccc(F)cc3)cc2CC1=O | 150* | / | 1 | /
CCCNCc1cc(OC)c(OCC(=O)NCCc2ccccc2)cc1Br | / | -8 | / | 0
C/C(=N\Nc1ccc([N+](=O)[O-])cc1)c1ccc(O)cc1 | / | 337* | / | 0
COc1ccc(N2C(=O)C(CC(=O)O)S/C2=C\C(C)=O)cc1 (stereo not given) | -6 | -14 | -2 | 0
CC(CN1CCCC1)OC(=O)c1ccccc1Cl (stereo not given) | 0 | 12 | 0 | 0
Clc1ccc(-c2nnc(C3CC3)o2)cc1 | 4 | 15 | / | 0
CNC[C@H]1Oc2ncc(C#CCC(C)C)cc2C(=O)N([C@H](C)CO)C[C@H]1C | 7 | / | 90* | /
Cc1ccc(NC(=O)C2CCCN(S(=O)(=O)c3cccs3)C2)cc1 (stereo not given) | 78* | 25 | 6 | 0
C[C@@H]1CN([C@@H](C)CO)C(=O)CCCn2nncc2CO[C@H]1CN(C)Cc1cccc(C(F)(F)F)c1 | 0 | / | 120*! | /
CCc1nnc(NC(=O)CSc2nc3cccnc3n2Cc2ccccc2)s1 | / | 305* | -2 | 0
COc1cccc(-c2ccc3c(c2)O[C@@H](CN(C)C(C)=O)[C@H](C)CN([C@H](C)CO)S3(=O)=O)c1 | -16 | / | 6 | /
Cc1ccc2[nH]c(=O)c(CN(CCCO)S(=O)(=O)c3cccc4nsnc34)cc2c1 | 9 | -4 | 1 | 0
CC(C)NC(=O)Nc1cccc2c1O[C@@H](CN(C)C(=O)Nc1ccccc1)[C@@H](C)CN([C@@H](C)CO)C2=O | 10 | / | 103* | /
O=C(O)CCc1ccc(-c2cccs2)n1NC(=O)c1ccc(O)cc1 | / | -31 | / | 0
Cc1nn(-c2ccc(N3CCOCC3)nn2)c(C)c1CCC(=O)NCc1ccc(F)cc1 | 10 | 52 | -3 | 0
CC(=O)NC(Cc1c[nH]c2ccccc12)C(=O)OCC(=O)Nc1ccc2c(c1)OCO2 (stereo not given) | 14 | 40 | 2 | 0
